The values below come from ChEMBL document CHEMBL4321838, “Drug Design Targeting T-Cell Factor-Driven Epithelial-Mesenchymal Transition as a Therapeutic Strategy for Colorectal Cancer” (J Med Chem, 2019).

For data set [1], the system named is SW-620. The data set is described as follows: Anticlonogenic activity against human SW620 cells assessed as loss of cancer stem cell stemness by measuring inhibition of colony formation at 10 uM incubated for 24 hrs followed by replating and measured after 7 days by clonogenic assay. Format: functional, cell-based.
Data set [2] concerns SW-620. The data set is described as follows: Antiinvasive activity in human SW620 organoids transduced with NucLight-Red virus assessed as inhibition of cell invasion at 10 uM incubated for 72 hrs and measured after 72 hrs by matrigel based fluorescence analysis. Format: functional. The method, boiled down: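 NucLight-Red-labelled SW620 organoids treated 72 h at 10 μM in 0.1% DMSO, then dissociated. 5,000 live cells per well seeded in 50% Matrigel in the upper chamber of a migration plate, 0.5% FBS above and 20% FBS below. Invading cells tracked by bottom-side fluorescence over days, six replicates per condition.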

In data set [3] the target is T1, DNA topoisomerase 2-alpha (Homo sapiens, UniProt P11388). The data set is described as follows: Inhibition of human topoisomerase 2alpha mediated decatenation at 30 uM using kDNA as susbtrate preincubated for 20 mins followed by substrate and ATP addition and measured after 1 hr by ethidium bromide staining based gel electrophoresis method relative to control. Summed up: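 Human TOP2A (3 U) preincubated 20 min at 37 °C with compound at 30 μM in 1.2% DMSO. Reaction started with 2 mM ATP and 35 ng kDNA and run 1 h at 37 °C. Products resolved on 0.8% agarose in TBE with 0.2 μg/mL ethidium bromide; decatenated bands compared with vehicle.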
T1 sequence (P11388 whole entry): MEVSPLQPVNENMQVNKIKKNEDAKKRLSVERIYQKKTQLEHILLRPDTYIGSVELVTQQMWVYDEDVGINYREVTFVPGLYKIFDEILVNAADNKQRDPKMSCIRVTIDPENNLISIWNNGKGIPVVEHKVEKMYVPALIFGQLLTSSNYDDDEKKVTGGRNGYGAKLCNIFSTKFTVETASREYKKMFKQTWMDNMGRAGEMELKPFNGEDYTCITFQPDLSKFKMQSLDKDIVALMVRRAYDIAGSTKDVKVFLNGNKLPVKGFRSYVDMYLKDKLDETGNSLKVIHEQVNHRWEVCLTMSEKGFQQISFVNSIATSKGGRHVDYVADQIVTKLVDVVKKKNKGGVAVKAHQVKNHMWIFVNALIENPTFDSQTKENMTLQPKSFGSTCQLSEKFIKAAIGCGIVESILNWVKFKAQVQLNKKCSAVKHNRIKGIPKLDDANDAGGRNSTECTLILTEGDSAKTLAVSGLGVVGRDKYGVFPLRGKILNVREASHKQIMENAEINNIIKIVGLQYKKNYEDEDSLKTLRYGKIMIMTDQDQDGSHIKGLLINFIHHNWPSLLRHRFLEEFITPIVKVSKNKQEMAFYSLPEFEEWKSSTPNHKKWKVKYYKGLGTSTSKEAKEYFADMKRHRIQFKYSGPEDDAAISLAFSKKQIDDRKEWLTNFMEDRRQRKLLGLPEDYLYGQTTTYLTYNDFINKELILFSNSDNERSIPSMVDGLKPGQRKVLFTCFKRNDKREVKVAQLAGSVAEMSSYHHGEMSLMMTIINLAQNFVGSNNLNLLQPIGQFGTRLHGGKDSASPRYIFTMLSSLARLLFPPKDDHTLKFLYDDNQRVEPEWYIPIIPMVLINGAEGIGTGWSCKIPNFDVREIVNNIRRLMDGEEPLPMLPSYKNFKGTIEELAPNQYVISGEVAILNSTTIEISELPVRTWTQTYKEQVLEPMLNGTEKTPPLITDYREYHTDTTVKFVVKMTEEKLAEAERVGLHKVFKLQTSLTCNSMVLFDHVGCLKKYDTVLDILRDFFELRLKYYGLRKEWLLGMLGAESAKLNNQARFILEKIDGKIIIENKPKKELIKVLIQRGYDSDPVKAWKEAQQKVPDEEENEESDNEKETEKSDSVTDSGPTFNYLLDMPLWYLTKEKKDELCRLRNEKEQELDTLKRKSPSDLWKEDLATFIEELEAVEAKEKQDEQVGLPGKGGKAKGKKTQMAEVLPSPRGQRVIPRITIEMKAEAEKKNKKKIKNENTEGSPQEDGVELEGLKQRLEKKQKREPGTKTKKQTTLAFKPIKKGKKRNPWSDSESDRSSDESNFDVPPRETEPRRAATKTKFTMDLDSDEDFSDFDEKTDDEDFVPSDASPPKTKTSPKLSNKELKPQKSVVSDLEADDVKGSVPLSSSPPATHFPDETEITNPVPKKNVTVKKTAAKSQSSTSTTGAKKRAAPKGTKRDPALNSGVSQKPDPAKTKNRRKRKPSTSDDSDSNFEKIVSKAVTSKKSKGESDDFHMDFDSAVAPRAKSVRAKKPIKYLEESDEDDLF

Data set [4] addresses T1, DNA topoisomerase 2-alpha. Put plainly: Inhibition of topoisomerase 2alpha dependent TCF transcription in human SW620 organoids transduced with TOPflash luminescent reporter after 72 hrs by luciferase based TOPFlash reporter gene assay. Summed up: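 SW620 cells stably carrying pCDH-TOPflash-luc grown as organoids: 5,000 cells per U-bottom well in phenol red-free RPMI with 5% FBS and 2% Matrigel, 72 h. Inhibitor then applied 72 h. One-Glo luciferase and CellTiter-Glo 3D added 1:1. Luciferase signal normalised to viability, then to DMSO controls.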
In general terms: A reporter such as luciferase makes a cellular process visible.

For data set [5], the system named is SW-620. The data set is described as follows: Cytotoxicity against human SW620 organoids assessed as cell death with loss of membrane integrity after 72 hrs by CellTox Green assay. Format: functional, cell-based. To be noted: SW-620, 72 h. The method, boiled down: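 SW620 tumor organoids exposed 72 h to inhibitor over 0–40 μM together with CellTox Green Express (0.5X). Whole-well mean fluorescence imaged (ex 488, em 500–550 nm). Normalised to lysis buffer as 0% viability and 0.4% DMSO as 100% viability.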

Data set [6] deals with T1, DNA topoisomerase 2-alpha. The data set is described as follows: Inhibition of topoisomerase 2alpha in human SW620 organoids transfected with VimPro-GFP reporter assessed as reversion of epithelial-mesenchymal transition by measuring reduction in vimentin expression up to 40 uM after 72 hrs by Hoechst 33342 staining based GFP reporter gene assay. Summed up: (§1)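 SW620 cells stably carrying VimPro-GFP or EcadPro-mCherry (puromycin selected) grown as organoids and dosed 72 h. Stained with 16 μM Hoechst 33342 for 1 h and imaged as 15 z-layers, 26.5 μm apart. Nuclei segmented and GFP- or mCherry-positive cells counted above background thresholds. Percent positive cells normalised to DMSO.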

For data set [7], the target named is T1, DNA topoisomerase 2-alpha. Put plainly: Inhibition of topoisomerase 2alpha in human SW620 organoids transfected with EcadPro-RFP reporter assessed as reversion of epithelial-mesenchymal transition by measuring increase in E-cadherin expression up to 40 uM after 72 hrs by Hoechst 33342 staining based mCherryRFP reporter gene assay. The method, boiled down:
as §1

Data set [8] relates to SW-620. The data set is described as follows: Induction of apoptosis in human SW620 organoids assessed as increase in cleaved caspase 3/7 level at 40 uM after 72 hrs by caspase-glo 3/7 luminescence assay relative to control. Format: functional. Summed up:
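SW620 cells, 2,000 per well in 384-well ultra-low attachment plates with 2% Matrigel, grown 72 h into organoids, then dosed 72 h. Caspase-Glo 3/7 reagent added 1:1 and shaken 30 min; luminescence read. Staurosporine served as positive control and 0.4% DMSO as negative control.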

Data set [9] in a line: Aqueous solubility of compound in PBS at 1 mg after 18 hrs by UV based analysis. Format: physicochemical. The method, boiled down:
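Undissolved material removed by centrifugation at 5,000g for 45 min. UV absorption compared with a fully saturated 1-propanol solution; solubility derived by linear regression.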

The nature of data set [10]: Half life in CD-1 mouse microsomes measured up to 1 hr by LC-MS analysis. Format: ADME, Microsome. Summed up: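 Female CD-1 mouse liver microsomes (0.5 mg/mL), substrate 1 μg/mL and 1.5 mM NADPH in 0.1 M phosphate buffer pH 7.4 at 37 °C. Samples taken from 0 to 60 min and quenched with an equal volume of acetonitrile. Parent compound remaining measured by LC-MS/MS without internal standard.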

Data set [11] can be described thus: Cmax in CD-1 mouse at 50 mg/kg, ip by LC-MS/MS analysis. More on the design: dose 50 mg/kg, route intraperitoneal. To be noted: in vivo. Format: ADME, organism-based. Summed up:
(§2)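 Female CD-1 mice, single IP injection at 50 mg/kg in 100% DMSO. Sampling from 0.25 to 24 h, three mice per time point (21 per compound). Heparinised blood was spun to plasma, mixed 1:1 with acidified acetonitrile (0.1% formic acid or 0.1% TFA depending on compound), centrifuged, then measured by LC-MS/MS.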

Data set [12] in a line: Tmax in CD-1 mouse at 50 mg/kg, ip by LC-MS/MS analysis. Format: ADME, organism-based. To be noted: in vivo. The method, boiled down: as §2
The next data set concerns Mus musculus. Put plainly: Apparent volume of drug distribution in CD-1 mouse at 50 mg/kg, ip by LC-MS/MS analysis. Format: ADME, organism-based. The settings on record: in vivo. The method, boiled down: as §2
Data set [13] in a line: AUC(0 to t) in CD-1 mouse at 50 mg/kg, ip by LC-MS/MS analysis. Format: ADME, organism-based. To be noted: in vivo. Summed up: as §2
A short description of data set [14]: Clearance in CD-1 mouse at 50 mg/kg, ip by LC-MS/MS analysis. Format: ADME, organism-based. To be noted: in vivo. The method, boiled down: as §2
A short description of data set [15]: Half life of terminal disposition phase in CD-1 mouse at 50 mg/kg, ip by LC-MS/MS analysis. Format: ADME, organism-based. The settings on record: in vivo, read-out: t1/2lambda (converted). Summed up: as §2
Data set [16] has as its system SW-620. Put plainly: Induction of early stage cell death in human SW620 organoids transfected with EcadPro-RFP reporter assessed as loss of RFP reporter activity at 40 uM at after 72 hrs by Hoechst 33342 staining based mCherryRFP reporter gene assay. The settings on record: sw-620, 72 h.
Data set [17] can be described thus: Metabolic stability in CD-1 mouse inactive microsomes incubated for 1 hr by LC-MS/MS analysis. Format: ADME, Microsome.
Data set [18] can be described thus: Metabolic stability in CD-1 mouse active microsomes assessed as CYP450-mediated oxidative phase 1 metabolite formation measured up to 60 mins by LC-MS/MS analysis. Format: ADME. The settings on record: 1 h.
Data set [19] in a line: Drug metabolism in CD-1 mouse active microsomes assessed as CYP450-mediated oxidative phase 1 metabolite formation by LC-MS/MS analysis.
In data set [20] the test system is SW-620. Put plainly: Cytotoxicity against human SW620 organoids assessed as growth inhibition at 10 uM after 72 hrs by brightfield imaging of organoid volume.

≈ marks a conversion by molar mass, not a printed value. Calls of active or inactive are those of the source.

As usually defined, the inhibition is the change of the read-out against control, counted positive when it falls. As usually defined, the IC50 is the concentration at which inhibition is half-maximal. A high value points to a need for much substance. One may read the EC50 as the concentration that produces a half-maximal response. Usually thermodynamic solubility stands for the concentration in solution at equilibrium with solid. The Cmax is the highest concentration seen after dosing. What is called Tmax is the time at which the peak concentration occurs. In general, AUC(0-t) refers to exposure summed from dosing to a finite time, without extrapolation to infinity. As a reminder, the CL/F is clearance divided by bioavailability, as obtained after extravascular dosing. Turning to `O=C(CCN1CCOCC1)Nc1ccc2c(-c3cc(F)ccc3O)ccnc2c1O`, the inhibition result (in the data set on SW-620 [1]; with SW-620 [2]; in [6]; in data set [7]) was “Active” in each case. This compound also gave an inhibition in [3] of 90%. In addition, the half-inhibitory concentration (IC50) in data set [4] is 0.7 µM. Besides, the EC50 in the data set on SW-620 [5] was found to be 16 µM. Besides, in the data set on SW-620 [8], the “fold change (FC)” value is on record as 9. The compound also displayed a thermodynamic solubility at 18 h in data set [9] of 1520 µg/mL (≈ 3.69 mM). Besides, the t1/2 in data set [10] was determined as 8.53 min. The compound further had a Cmax in data set [11] of 10900 ng/mL. For the same compound, the Tmax in [12] was 15 min. For the same compound, the Vz with Mus musculus worked out at 34 L/kg. Also, the AUC(0-t) in data set [13] is 13000 ng·h/mL. Besides, the CL/F in [14] is 62.2 mL/min/kg. For the same compound, the half-life in data set [15] was 379 min. In addition, the result in the data set with SW-620 [16] was Active. Further, the Stability result in [17] is given as “Stable”. The Drug metabolism entry in data set [18] is reported as “Metabolite_Detected”; in [19] it was “Metabolite_Notdetected”. Further, in the data set with SW-620 [20], the “growth inhibition (GI)” value was “Active”.
